# Sampled rows, rich in hits. Any-hit rate of the full collection: about 2.9%.
# SENP6 block – SENP6 protease inhibition; Q9GZR1; actives 1.8% (n = 330,000); Recombinant SENP6 catalytic domain, aminoluciferin luminescence; inhibition, % at 10 µM;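 active = inhibition above about 50% at the single tested dose, limit read from the data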;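 also: plate controls were DMSO wells with enzyme for no effect and DMSO wells lacking enzyme for full effect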
# Apaf-1 inh – blocks human Apaf-1 apoptosome activity; reconstituted apoptosome caspase-3 activity, DEVD-Rh110 fluorescence; inhibition, % at 20 µM; actives 0.71% (n = 330,000); AID 489030; active = inhibition of at least 40% at 20 µM;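 also: plate controls were DMSO wells for no effect and DEVD-CHO caspase inhibitor wells for full effect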
# Target sequence (O14727 whole entry, looked up): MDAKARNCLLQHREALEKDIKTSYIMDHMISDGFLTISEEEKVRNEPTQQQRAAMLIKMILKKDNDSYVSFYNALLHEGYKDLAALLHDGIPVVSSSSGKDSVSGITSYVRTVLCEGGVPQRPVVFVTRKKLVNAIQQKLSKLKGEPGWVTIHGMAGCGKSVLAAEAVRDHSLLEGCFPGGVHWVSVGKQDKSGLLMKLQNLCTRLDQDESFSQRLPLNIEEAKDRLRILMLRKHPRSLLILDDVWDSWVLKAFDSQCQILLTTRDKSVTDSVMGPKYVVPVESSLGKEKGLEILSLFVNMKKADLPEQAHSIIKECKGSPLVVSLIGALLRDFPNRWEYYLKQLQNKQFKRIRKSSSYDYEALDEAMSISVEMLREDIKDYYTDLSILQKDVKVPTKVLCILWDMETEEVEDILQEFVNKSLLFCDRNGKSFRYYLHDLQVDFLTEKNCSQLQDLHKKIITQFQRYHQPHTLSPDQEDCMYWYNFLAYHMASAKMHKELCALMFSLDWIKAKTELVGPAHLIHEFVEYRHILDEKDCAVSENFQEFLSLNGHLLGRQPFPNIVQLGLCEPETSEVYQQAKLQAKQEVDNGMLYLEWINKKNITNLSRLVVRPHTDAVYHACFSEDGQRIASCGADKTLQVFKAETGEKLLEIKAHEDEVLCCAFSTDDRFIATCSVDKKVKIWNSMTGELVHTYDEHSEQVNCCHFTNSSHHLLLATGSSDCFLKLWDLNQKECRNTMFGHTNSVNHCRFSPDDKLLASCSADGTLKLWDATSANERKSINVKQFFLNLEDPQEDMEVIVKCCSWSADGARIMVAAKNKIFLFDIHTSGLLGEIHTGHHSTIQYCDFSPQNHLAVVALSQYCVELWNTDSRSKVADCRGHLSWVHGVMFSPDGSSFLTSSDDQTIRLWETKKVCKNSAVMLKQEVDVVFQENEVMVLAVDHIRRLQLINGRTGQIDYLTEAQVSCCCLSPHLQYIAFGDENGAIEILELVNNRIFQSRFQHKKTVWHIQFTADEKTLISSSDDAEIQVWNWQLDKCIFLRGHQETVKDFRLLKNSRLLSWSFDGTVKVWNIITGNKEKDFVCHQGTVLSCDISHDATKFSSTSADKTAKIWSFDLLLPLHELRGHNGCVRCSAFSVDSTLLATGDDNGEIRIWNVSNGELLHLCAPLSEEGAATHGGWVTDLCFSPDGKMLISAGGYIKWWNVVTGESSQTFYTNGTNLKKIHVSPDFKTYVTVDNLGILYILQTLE
#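 Material: reconstituted apoptosome with Apaf-1, cytochrome c, caspase-9, procaspase-3, dATP / Buffer or medium: pH 7.5 Hepes buffer with CHAPS, BSA, DTT / Also added: cytochrome c with DEVD-Rh110 / Schedule: compound with Apaf-1, dATP, procaspase-3 30 min, then 50 min reaction, room temperature / Technique: rhodamine 110 fluorescence at Ex 480/Em 540 nm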
# SENP7 inh – inhibitors of human SENP7 protease; Q9BQF6; recombinant SENP7, Z-RLRGG-aminoluciferin luminescence, 40 min; inhibition, % at 5 µM; actives 1.5% (n = 330,000); AID 434973;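 active = inhibition above about 50% at the single test dose, limit read from the data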;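 also: plate controls were DMSO with enzyme for no effect and no enzyme buffer wells for full effect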
# SENP8 block-1 – SENP8 protease inhibition | purified SENP8, Z-RLRGG-aminoluciferin cleavage, luminescence | inhibition, % at 10 µM | actives 1.2% (n = 330,000) | AID 2540; in the data active = inhibition above about 50%
# SENP8 block-2 – blocks human SENP8 cleavage of Nedd8 substrate. recombinant SENP8, Nedd8 substrate fluorescence. inhibition, % at 20 µM. actives 0.64% (n = 360,000). AID 602440; in the data active = inhibition mostly above about 40%, no sharp cut-off; inactive = mostly below about 27%
# SENP1 FRET inh – SENP1 (human) catalytic domain inhibition. actives 0.21% (n = 360,000). inhibition, % at 10 µM. Q9P0U3. recombinant SENP1 catalytic domain, CyPet-SUMO1-YPet FRET cleavage. AID 624204;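 active = inhibition at least 30% at 10 µM, raw YFP signal under a set limit, fluorescence ratio 0.5 to 1.5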;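 also: 0% = enzyme with DMSO and 100% = no enzyme wells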
#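 Controls: no-enzyme wells low, DMSO-plus-enzyme wells high control. Test system: human recombinant His6-tagged SENP1 catalytic domain enzyme. Reagent: SFCypet-SUMO1-SFYpet FRET protein substrate, 25 nM final. Doses: one dose per compound, 10 µM, 0.5% DMSO. Detection: FRET, CFP and YFP emission. Timing: 50 min reaction at room temperature.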
# SENP8 conf – human SENP8 inhibition, confirmed; inhibition, % at 12.5 µM; shares compounds with SENP7 inh; actives 40% (n = 6,200); Recombinant SENP8, Z-RLRGG-aminoluciferin luminescence, 60 min; AID 488912;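 active = mean inhibition across replicates above about 50%, limit read from the data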
# SENP6 conf – human SENP6 inhibition, confirmed; shares compounds with SENP7 inh; recombinant SENP6, Z-RLRGG-aminoluciferin luminescence; inhibition, % at 12.5 µM; actives 58% (n = 6,200); AID 488915
# SENP7 confirm – human SENP7 inhibition, confirmed; shares compounds with SENP7 inh; recombinant SENP7, Z-RLRGG-aminoluciferin luminescence, 40 min; inhibition, % at 12.5 µM; actives 69% (n = 6,200)
# Casp3 select – inhibits human caspase-3 in SENP selectivity test; shares compounds with SENP7 inh; purified caspase-3, Z-DEVD-aminoluciferin luminescence, 60 min; inhibition, % at 12.5 µM; actives 60% (n = 6,200);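 active = mean inhibition above about 50%, limit read from the data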;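 also: plate controls were enzyme with DMSO for no effect and wells without caspase-3 for full effect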
# Luc interf – interferes with luciferase luminescence in SENP counter-screen; shares compounds with SENP7 inh; Pre-incubated SENP8/Z-RLRGG-aminoluciferin, luciferase luminescence interference; inhibition, % at 12.5 µM; actives 39% (n = 6,200);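 active = mean inhibition above about 50% when retested at one dose, limit read from the data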;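 also: plate controls were DMSO wells with completed reaction for no effect and substrate without enzyme for full effect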
# * hit, by the source's call; nt = no result given.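 The calls were made as follows, unless noted: active = mean inhibition above about 50% in the one-dose retest (limit read from the data); inactive = the rest.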
SMILES,SENP6 block,Apaf-1 inh,SENP7 inh,SENP8 block-1,SENP8 block-2,SENP1 FRET inh,SENP8 conf,SENP6 conf,SENP7 confirm,Casp3 select,Luc interf
Cc1cc(C(=O)Nc2cccnc2)no1,-13.3,1.0,-6.9,-0.5,12.5,1.6,nt,nt,nt,nt,nt
O=C(Nc1ccccc1)Nc1ccccc1C(=O)NCc1ccccc1,7.2,1.1,52.4*,-3.8,-400.3,4.3,-2.5,-3.0,73.9*,33.8,5.7
O=C(/C=C/Nc1ccc(F)c(F)c1)c1cccs1,90.0*,12.7,82.9*,85.5*,-212.4,-99.7,67.7*,88.8*,98.6*,83.1*,38.3
Cc1ccc2nc(NC(=O)CCCC(=O)O)sc2c1,55.3*,-3.2,57.9*,54.2*,3.8,1.9,3.4,16.5,26.8,17.5,6.7
Nc1cccc2nc3ccccc3cc12,-2.3,-3.1,2.6,-0.4,-376.8,-30.7,nt,nt,nt,nt,nt
O=C1/C(=C/c2ccccc2)Oc2cc(OC(=O)N3CCOCC3)ccc21,-15.4,-1.0,-7.9,-15.6,-3.3,-2.2,nt,nt,nt,nt,nt
O=C(Nc1ccc(F)cc1)Oc1ccc[nH]c1=O,42.8,9.3,53.1*,-3.9,27.3,3.9,4.1,4.6,22.3,18.8,21.0
CC1CCN(c2ccc(/C=C(\C#N)c3nn(-c4ccccc4)c(N)c3C#N)cc2[N+](=O)[O-])CC1,8.5,2.7,-2.4,-5.4,31.3,2.1,nt,nt,nt,nt,nt
CCC(=O)N=c1sc2c(OC)ccc(OC)c2n1C,-4.4,3.2,10.7,-9.2,-22.3,0.4,nt,nt,nt,nt,nt
O=C(NCCN1CCc2ccccc2C1)Nc1ccc(F)cc1,-3.8,7.5,-12.4,-12.8,26.1,-3.9,nt,nt,nt,nt,nt
Cc1ccc(C(=O)NCCc2ccccc2)cc1,53.4*,-2.8,54.3*,23.5,2.9,0.7,38.7,36.1,77.1*,78.7*,57.8*
Nc1nc(CCl)nc(Nc2ccccc2)n1,-13.3,3.9,5.5,-15.2,22.0,-0.5,nt,nt,nt,nt,nt
c1ccc(COc2ccc3nocc3c2)cc1,93.0*,-0.8,89.7*,89.7*,-27.5,-2.7,85.5*,89.5*,100.2*,91.1*,83.6*
O=C(Nc1nnc([C@@H]2C[C@H](O)[C@@H](CO)O2)s1)Nc1ccc(F)cc1F,nt,nt,nt,nt,3.6,3.6,nt,nt,nt,nt,nt
O=C(Nc1cccnc1)c1cc(-c2ccc(Cl)cc2)on1,60.5*,-14.7,86.0*,28.8,28.5,0.2,29.1,31.0,66.9*,55.6*,24.3
Cc1c(C(=O)NC2=NCCS2)oc2ccccc12,86.2*,-18.4,85.5*,70.3*,10.8,-1.3,81.3*,83.3*,97.8*,92.9*,86.6*
Cc1ccnc2c1ccc1cccnc12,-20.1,4.9,-2.0,-4.6,14.2,1.8,nt,nt,nt,nt,nt
Cc1cccc(C)c1NC(=O)CN(C)C(=O)CC1CC2CCC1C2 (stereo unspecified),-1.1,6.2,7.9,-2.2,4.3,1.0,nt,nt,nt,nt,nt
CC1(C(=O)Nc2nnc(C(C)(C)C)s2)Cc2ccccc2C(=O)O1 (stereo unspecified),-14.2,-0.7,100.9*,0.7,12.0,0.8,-0.6,-1.8,-3.3,-2.0,0.5
Cc1nc2sc(-c3ccccc3)cc2c(=O)n1-n1cccc1,62.4*,15.9,43.0,34.5,-12.2,0.5,6.9,17.1,42.6,32.0,2.3
Cc1ccccc1OCc1nc2ccccc2[nH]1,79.7*,3.8,86.5*,68.4*,0.8,0.9,71.7*,72.5*,91.7*,85.9*,62.4*
COc1cc2ccc(NC(C)=O)cc2cc1OC,nt,nt,nt,nt,6.9,-3.5,nt,nt,nt,nt,nt
CC(=O)/C(N=Nc1ccc(OC(F)(F)F)cc1)=C(\C)O,-10.0,-7.0,6.0,-20.4,9.3,1.9,nt,nt,nt,nt,nt
O=C(Nc1c(-c2ccc3c(c2)OCO3)[nH][nH]c1=O)c1cnccn1,nt,nt,nt,nt,27.2,0.2,nt,nt,nt,nt,nt
COc1cc(OC)c2c(c1)O/C(=C\c1ccccc1)C2=O,68.1*,7.1,53.5*,56.6*,-397.0,-12.4,72.0*,67.7*,83.3*,47.2,72.4*
SMILES,SENP6 block,Apaf-1 inh,SENP7 inh,SENP8 block-1,SENP8 block-2,SENP1 FRET inh,SENP8 conf,SENP6 conf,SENP7 confirm,Casp3 select,Luc interf
Nc1c(-c2ccc(Cl)cc2)cnc2c(-c3ccccc3)cnn12,-7.7,5.3,-15.5,-5.4,-273.5,-0.2,nt,nt,nt,nt,nt
Cc1cccc(NC(=O)NC(=O)c2ccccc2)n1,-7.9,-7.3,53.7*,22.0,10.5,3.8,9.5,12.1,24.2,14.7,1.9
O=C(Nc1sc2c(c1C(=O)O)CCC2)c1ccc(F)cc1,86.9*,7.5,45.2,80.8*,-84.2,0.8,89.2*,89.5*,95.2*,91.0*,58.2*
O=S(=O)(O)c1ccc(N=Nc2ccccc2)cc1,67.4*,-10.5,50.6*,51.5*,25.9,0.0,-5.7,35.6,70.6*,76.4*,53.1*
Cc1csc(-c2coc3cc(O)cc(C)c3c2=O)n1,95.0*,-9.0,4.0,91.0*,6.2,-3.4,43.4,92.4*,98.5*,90.1*,26.9
Cc1c(Cl)cccc1N=C1NC(=O)CS1,nt,nt,nt,nt,9.3,-1.2,nt,nt,nt,nt,nt
O=[N+]([O-])c1ccc(COc2cccc(CN3CCOCC3)c2)cc1,nt,nt,nt,nt,11.2,1.4,nt,nt,nt,nt,nt
c1ccc(Nc2nnc(-c3cccc4ccccc34)o2)cc1,-9.7,-4.6,65.1*,-1.9,-402.4,1.3,1.3,-7.8,52.7*,36.2,-3.1
CCCCCCn1c(=O)n2n(c1=O)C[C@]1(OC(=O)Nc3c(C)noc3C)CN(S(=O)(=O)c3ccc(C)cc3)C[C@]1(O)C2,nt,nt,nt,nt,2.2,0.9,nt,nt,nt,nt,nt
CN(C)c1ccc(C(=O)/C=C/c2ccc(Br)cc2)cc1,-1.6,13.0,-3.3,27.1,19.1,29.7,nt,nt,nt,nt,nt
Cc1[nH]n(-c2ccc(Cl)cc2)c(=O)c1C(=O)c1ccccc1,-18.0,6.4,-5.0,1.7,34.9,1.1,nt,nt,nt,nt,nt
C(=C\c1ccccc1)/CN1CCN(C(c2cc3ccccc3o2)c2nnnn2Cc2ccccc2)CC1 (stereo unspecified),nt,nt,nt,nt,3.1,-4.8,nt,nt,nt,nt,nt
